Assay results as given in ChEMBL document CHEMBL1240456, “Synthesis and antimicrobial activity of some new thiazole, thiophene and pyrazole derivatives containing benzothiazole moiety” (2010).
In brackets after ≈: the same amount, converted by molar mass.

Assays:
Assay type in all cases: functional
Fusarium oxysporum [1] = assay: Antimicrobial activity against Fusarium oxysporum after 48 hrs by agar diffusion assay
Aspergillus fumigatus [2] = assay: Antimicrobial activity against Aspergillus fumigatus after 48 hrs by microdilution assay
Summary of the method: (§1)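 Broth microdilution in Sabouraud liquid medium, run only for compounds giving zones >12 mm. Stock at 1000 µg/mL in DMF, then twofold dilutions of 500 down to 3.125 µg/mL. Wells inoculated with 10^6 CFU/mL.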

Fusarium oxysporum [3] = assay: Antimicrobial activity against Fusarium oxysporum after 48 hrs by microdilution assay; summary of the method: as §1
Aspergillus fumigatus [4] = assay: Antimicrobial activity against Aspergillus fumigatus after 48 hrs by agar diffusion assay
Pseudomonas fluorescens [5] = assay: Antimicrobial activity against Pseudomonas fluorescens S 97 after 24 hrs by agar diffusion assay
Summary of the method: (§2)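 Filter-paper disks (5 mm) loaded with test solution at 1 mg/mL in DMF, placed on agar seeded with the bacterium, in triplicate. DMF alone served as control. Plates incubated at 37 °C for 24 h. Read-out is the mean diameter of the inhibition zone in mm.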

Staphylococcus aureus [6] = assay: Antimicrobial activity against Staphylococcus aureus ATCC 25923 after 24 hrs by agar diffusion assay; summary of the method: as §2
Streptococcus pyogenes [7] = assay: Antimicrobial activity against Streptococcus pyogenes ATCC 19615 after 24 hrs by microdilution assay; details: ATCC 19615, 24 h
Summary of the method: (§3)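 Broth microdilution in Müller-Hinton broth, run only for compounds giving zones >12 mm. Stock at 1000 µg/mL in DMF, then twofold dilutions of 500 down to 3.125 µg/mL. Wells inoculated with 10^6 CFU/mL.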

Pseudomonas [8] = assay: Antimicrobial activity against Pseudomonas phaseolicola GSPB 2828 after 24 hrs by microdilution assay; details: GSPB 2828, 24 h; summary of the method: as §3
Streptococcus pyogenes [9] = assay: Antimicrobial activity against Streptococcus pyogenes ATCC 19615 after 24 hrs by agar diffusion assay; summary of the method: as §2
Staphylococcus aureus [10] = assay: Antimicrobial activity against Staphylococcus aureus ATCC 25923 after 24 hrs by microdilution assay; details: ATCC 25923, 24 h; summary of the method: as §3
Pseudomonas fluorescens [11] = assay: Antimicrobial activity against Pseudomonas fluorescens S 97 after 24 hrs by microdilution assay; details: S 97, 24 h; summary of the method: as §3
Pseudomonas [12] = assay: Antimicrobial activity against Pseudomonas phaseolicola GSPB 2828 after 24 hrs by agar diffusion assay; summary of the method: as §2

Compound | MIC (Aspergillus fumigatus [2]) | MIC (Fusarium oxysporum [3]) | MIC (Streptococcus pyogenes [7]) | MIC (Pseudomonas [8]) | MIC (Staphylococcus aureus [10]) | MIC (Pseudomonas fluorescens [11]) | inhibition zone (IZ) (Fusarium oxysporum [1]) | inhibition zone (IZ) (Aspergillus fumigatus [4]) | inhibition zone (IZ) (Pseudomonas fluorescens [5]) | inhibition zone (IZ) (Staphylococcus aureus [6]) | inhibition zone (IZ) (Streptococcus pyogenes [9]) | inhibition zone (IZ) (Pseudomonas [12])
C[C@@H]1C[C@@H]([C@H](O)CC2CC(=O)NC(=O)C2)C(=O)[C@@H](C)C1 [CYCLOHEXIMIDE] | 3.12 µg/mL (≈ 11.1 µM) | 3.12 µg/mL (≈ 11.1 µM) |  |  |  |  | 43 mm | 42 mm |  |  |  | 
O=c1c2c(Nc3ccccc3)n[nH]c2ncn1-c1nc2ccccc2s1 | 100 µg/mL (≈ 277 µM) | 50 µg/mL (≈ 139 µM) | 100 µg/mL (≈ 277 µM) | 6.25 µg/mL (≈ 17.3 µM) | 100 µg/mL (≈ 277 µM) | 100 µg/mL (≈ 277 µM) | 19 mm | 15 mm | 15 mm | 15 mm | 15 mm | 38 mm
O=C(Nc1nc2ccccc2s1)c1c(Nc2ccccc2)nn2c(-c3cccs3)ccnc12 | 25 µg/mL (≈ 53.4 µM) | 6.25 µg/mL (≈ 13.3 µM) | 100 µg/mL (≈ 213 µM) | 100 µg/mL (≈ 213 µM) | 100 µg/mL (≈ 213 µM) | 50 µg/mL (≈ 107 µM) | 37 mm | 26 mm | 18 mm | 14 mm | 15 mm | 15 mm
N#C/C(C(=O)Nc1nc2ccccc2s1)=C1\SCC(=O)N1c1ccccc1 | 50 µg/mL (≈ 127 µM) | 100 µg/mL (≈ 255 µM) | 100 µg/mL (≈ 255 µM) | 100 µg/mL (≈ 255 µM) | 100 µg/mL (≈ 255 µM) | 100 µg/mL (≈ 255 µM) | 14 mm | 19 mm | 17 mm | 15 mm | 14 mm | 15 mm
Nc1[nH]nc(-c2cn(-c3ccccc3)nc2-c2ccccc2)c1C(=O)Nc1nc2ccccc2s1 |  | 50 µg/mL (≈ 105 µM) | 6.25 µg/mL (≈ 13.1 µM) | 100 µg/mL (≈ 209 µM) | 12.5 µg/mL (≈ 26.2 µM) | 50 µg/mL (≈ 105 µM) | 19 mm |  | 20 mm | 32 mm | 38 mm | 14 mm
CCOC(=O)c1sc(Nc2ccccc2)c(C(=O)Nc2nc3ccccc3s2)c1N | 12.5 µg/mL (≈ 28.5 µM) | 100 µg/mL (≈ 228 µM) | 6.25 µg/mL (≈ 14.3 µM) | 50 µg/mL (≈ 114 µM) | 3.12 µg/mL (≈ 7.13 µM) |  | 14 mm | 31 mm |  | 43 mm | 38 mm | 19 mm
Nc1c(C(=O)c2ccccc2)sc(Nc2ccccc2)c1C(=O)Nc1nc2ccccc2s1 |  | 100 µg/mL (≈ 213 µM) | 6.25 µg/mL (≈ 13.3 µM) | 50 µg/mL (≈ 106 µM) | 6.25 µg/mL (≈ 13.3 µM) | 50 µg/mL (≈ 106 µM) | 14 mm |  | 20 mm | 38 mm | 37 mm | 19 mm
Nc1sc2c(c1C(=O)Nc1nc3ccccc3s1)CCCC2 | 50 µg/mL (≈ 152 µM) | 100 µg/mL (≈ 304 µM) | 6.25 µg/mL (≈ 19 µM) | 100 µg/mL (≈ 304 µM) | 6.25 µg/mL (≈ 19 µM) | 100 µg/mL (≈ 304 µM) | 15 mm | 19 mm | 16 mm | 38 mm | 38 mm | 14 mm
O=C(Nc1nc2ccccc2s1)c1c(Nc2ccccc2)n[nH]c1/N=C\c1cn(-c2ccccc2)nc1-c1ccccc1 | 100 µg/mL (≈ 172 µM) | 25 µg/mL (≈ 43.1 µM) | 6.25 µg/mL (≈ 10.8 µM) | 100 µg/mL (≈ 172 µM) | 3.12 µg/mL (≈ 5.38 µM) | 50 µg/mL (≈ 86.1 µM) | 26 mm | 14 mm | 19 mm | 44 mm | 37 mm | 15 mm
O=C(N[C@H](CO)[C@H](O)c1ccc([N+](=O)[O-])cc1)C(Cl)Cl [CHLORAMPHENICOL] |  |  | 3.12 µg/mL (≈ 9.67 µM) | 6.25 µg/mL (≈ 19.3 µM) | 3.12 µg/mL (≈ 9.67 µM) | 6.25 µg/mL (≈ 19.3 µM) |  |  | 38 mm | 42 mm | 44 mm | 37 mm
Cc1cc(C)c2c(n1)[nH]n1c(=N)c(C(=O)Nc3nc4ccccc4s3)nnc21 | 50 µg/mL (≈ 128 µM) | 25 µg/mL (≈ 64 µM) | 100 µg/mL (≈ 256 µM) | 100 µg/mL (≈ 256 µM) | 100 µg/mL (≈ 256 µM) | 12.5 µg/mL (≈ 32 µM) | 26 mm | 19 mm | 32 mm | 14 mm | 15 mm | 15 mm

Now from value to compound, other results behind:

MIC (Aspergillus fumigatus [2]) | MIC (Fusarium oxysporum [3]) | MIC (Streptococcus pyogenes [7]) | MIC (Pseudomonas [8]) | MIC (Staphylococcus aureus [10]) | MIC (Pseudomonas fluorescens [11]) | Compound | inhibition zone (IZ) (Fusarium oxysporum [1]) | inhibition zone (IZ) (Aspergillus fumigatus [4]) | inhibition zone (IZ) (Pseudomonas fluorescens [5]) | inhibition zone (IZ) (Staphylococcus aureus [6]) | inhibition zone (IZ) (Streptococcus pyogenes [9]) | inhibition zone (IZ) (Pseudomonas [12])
100 µg/mL (≈ 240 µM) | 100 µg/mL (≈ 240 µM) | 6.25 µg/mL (≈ 15 µM) | 25 µg/mL (≈ 60 µM) | 25 µg/mL (≈ 60 µM) | 50 µg/mL (≈ 120 µM) | Cc1cc(O)n2nc(Nc3ccccc3)c(C(=O)Nc3nc4ccccc4s3)c2n1 | 15 mm | 14 mm | 19 mm | 25 mm | 37 mm | 26 mm
6.25 µg/mL (≈ 13.8 µM) | 100 µg/mL (≈ 221 µM) | 100 µg/mL (≈ 221 µM) | 100 µg/mL (≈ 221 µM) | 50 µg/mL (≈ 110 µM) | 50 µg/mL (≈ 110 µM) | N#C/C(C(=O)Nc1nc2ccccc2s1)=C1/SC=C(c2ccccc2)N1c1ccccc1 | 15 mm | 38 mm | 19 mm | 19 mm | 15 mm | 14 mm
100 µg/mL (≈ 260 µM) | 12.5 µg/mL (≈ 32.5 µM) | 100 µg/mL (≈ 260 µM) | 50 µg/mL (≈ 130 µM) | 12.5 µg/mL (≈ 32.5 µM) | 100 µg/mL (≈ 260 µM) | Nc1c(C(=O)Nc2nc3ccccc3s2)sc(=S)n1-c1ccccc1 | 31 mm | 16 mm | 16 mm | 32 mm | 14 mm | 20 mm
 |  | 6.25 µg/mL (≈ 15.8 µM) | 6.25 µg/mL (≈ 15.8 µM) | 6.25 µg/mL (≈ 15.8 µM) | 6.25 µg/mL (≈ 15.8 µM) | CC(=O)OCC1=C(C(=O)O)N2C(=O)[C@@H](NC(=O)Cc3cccs3)[C@H]2SC1 [CEPHALOTHIN] |  |  | 37 mm | 36 mm | 37 mm | 38 mm
50 µg/mL (≈ 172 µM) | 100 µg/mL (≈ 343 µM) | 25 µg/mL (≈ 85.8 µM) | 100 µg/mL (≈ 343 µM) | 25 µg/mL (≈ 85.8 µM) | 6.25 µg/mL (≈ 21.5 µM) | O=C1CSC(CC(=O)Nc2nc3ccccc3s2)=N1 | 16 mm | 20 mm | 37 mm | 26 mm | 25 mm | 14 mm
